Rows were chosen to be rich in hits. Some 6.7% of all compounds tested hit in one or more screens of this group.
T cruzi inh – inhibitors of intracellular T. cruzi growth, primary screen, luminescence, NIH3T3 host cells; T. cruzi beta-gal in NIH3T3, 90 h; inhibition, % (concentration not given with the values); 1.4% of 300,000 active;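 active = mean inhibition across valid replicates above about 55%, limit read from the data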;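 note: signal also drops with host cell toxicity which is not excluded here; higher percent means less beta-gal luminescence so fewer parasites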
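Read-out: Parasite load inhibition, % | Test system: Mouse NIH/3T3 fibroblasts infected with β-gal-expressing T. cruzi Tulahuen C4 | Amount: 5,000 cells/well | Medium: DMEM, 2% fetal bovine serum | Signal: GalScreen β-gal luminescence, detergent lysis, 60 min | Timing: 3 h attach, ≥90 h co-culture | Also added: Tulahuen C4 trypomastigotes, 5000/well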
CSC inhib – cancer stem cell viability inhibitors, primary screen, luminescence; cancer stem cell-like cells viability; inhibition, % at 7.5 µM; 1.1% of 300,000 active; AID 2717, 2010; in the data active = inhibition above about 75%; tested in HMLE shEcad cells
PREPL inh – PREPL enzyme inhibitors, primary screen, biochemical, fluorescence polarization | Prolyl endopeptidase-like (Homo sapiens), Q4J6C6 | recombinant PREPL, fluorescence polarization activity-based probe | 0.68% of 320,000 active | inhibition, % at 5.96 µM | AID 2751, 2010; in the data active = inhibition above about 43%
Target sequence (Q4J6C6 whole entry, looked up): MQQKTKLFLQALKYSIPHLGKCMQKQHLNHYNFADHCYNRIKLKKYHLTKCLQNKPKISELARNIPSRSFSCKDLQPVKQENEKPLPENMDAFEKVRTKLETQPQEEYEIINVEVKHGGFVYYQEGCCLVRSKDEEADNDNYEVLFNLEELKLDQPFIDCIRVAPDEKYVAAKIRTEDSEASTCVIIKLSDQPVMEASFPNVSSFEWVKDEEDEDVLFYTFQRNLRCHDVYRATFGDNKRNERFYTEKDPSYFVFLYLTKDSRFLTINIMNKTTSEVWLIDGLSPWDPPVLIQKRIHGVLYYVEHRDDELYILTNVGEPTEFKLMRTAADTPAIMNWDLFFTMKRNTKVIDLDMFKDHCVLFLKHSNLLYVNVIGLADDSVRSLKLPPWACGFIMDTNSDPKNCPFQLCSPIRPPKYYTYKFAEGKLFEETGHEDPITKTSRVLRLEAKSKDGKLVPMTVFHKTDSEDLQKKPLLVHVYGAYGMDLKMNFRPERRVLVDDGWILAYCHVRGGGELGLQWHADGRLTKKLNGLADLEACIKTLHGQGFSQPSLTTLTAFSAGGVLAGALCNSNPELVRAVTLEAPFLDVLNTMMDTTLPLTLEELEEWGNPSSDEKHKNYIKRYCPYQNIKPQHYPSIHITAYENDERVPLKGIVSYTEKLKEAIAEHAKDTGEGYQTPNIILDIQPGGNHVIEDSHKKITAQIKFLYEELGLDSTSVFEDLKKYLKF
CHOP inh – inhibitors of CHOP promoter induction, primary screen, cell-based, unfolded protein response, luciferase reporter; inhibition, % at 10 µM; CHO-K1 CHOP-promoter luciferase, tunicamycin-induced, 15-18 h; 3.8% of 220,000 active; AID 2732, 2010;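 active = compounds that reduced the stress-induced luciferase reporter signal by more than about 70% of percent inhibition, limit read from the data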
NR3A LBD binder – binders of NR3A ligand-binding domain, primary screen, biophysical, differential scanning fluorimetry, uHTS | Tm shift relative to glycine control, % at 25 µM | NR3A LBD differential scanning fluorimetry, Tm shift; 0% = protein alone, 100% = glycine-bound protein | 2.5% of 340,000 active | Glutamate receptor ionotropic, NMDA 3A (GRIN3A) ligand-binding domain;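 active = melting temperature shift of at least 10% of the positive control shift, at one fixed dose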
Beta cell apopt – inhibitors of cytokine-induced beta cell apoptosis, primary screen, luminescence | INS-1E cytokine-induced death, ATP luminescence, 48 h; percent of positive-control rescue, neutral wells zero | protection from apoptosis, % (concentration not given with the values) | 0.8% of 300,000 active | AID 435005, 2010;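 active = Every replicate reaches about 75%, or at least half do and their mean reaches it too, limit read from the data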;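 note: higher means more ATP so stronger rescue from cytokine killing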
Large screens that a line does not name were inactive.

CCOC(=O)c1sc(Nc2nc3cc4c(cc3s2)OCO4)cc1C	CHOP inh 98.1, NR3A LBD binder 28.7
COCCn1c(C)cc(C(=O)COC(=O)c2ccc(Cl)c(S(N)(=O)=O)c2)c1C	none (no result: CHOP inh)
COc1cc(NC(=O)CSc2c3c(nc4ccccc24)CCC3)cc(OC)c1OC	NR3A LBD binder 12.8
COc1cc(OC)cc(C(=O)NCC(=O)OCC(=O)c2cc(C)n(Cc3ccco3)c2C)c1	NR3A LBD binder 18.6
COc1ccc(N(C(=O)c2ccco2)C(C(=O)NC2CCCCC2)c2cccs2)cc1OC (centres undefined)	none
COc1ccc(CCNC(=O)CN2C(=O)C(=O)N(C3CCCC3)C2=O)cc1OC	none (no result: T cruzi inh, CHOP inh)
COc1ccccc1NC(=O)Nc1ccc(F)c(F)c1	NR3A LBD binder 23
O=C(Nc1ccc(Cl)c(Cl)c1)c1ccncc1	none
COc1ccccc1OCC(=O)/C=C1/N(C)c2ccccc2C1(C)C	none
Cc1cc(NC(=O)CSc2nc(-c3ccco3)cc(C(F)(F)F)n2)no1	none (no result: CHOP inh)
O=C(Cc1ccccc1)N[C@@H](Cc1ccccc1)c1nc2ccccc2[nH]1	none
O=C(Nc1ccccc1)Nc1ccc(O)c2ccccc12	CSC inhib 98 (no result: CHOP inh)
CCOc1nc(NCCN2CCOCC2)nc(Nc2ccc([N+](=O)[O-])cc2)n1	none
COc1ccc(Sc2cc(C(F)(F)F)nc(-c3ccccn3)n2)cc1	CHOP inh 82.7
CC(C)(C)C1CCC(=NNS(=O)(=O)c2ccc(Br)cc2)CC1 (centres undefined)	CHOP inh 92
Cc1cccc(N/N=C/c2ccccc2O)c1	CSC inhib 94
C[C@H](CO)N1C[C@H](C)[C@H](CN(C)S(=O)(=O)c2cn(C)cn2)Oc2ccc(NC(=O)Nc3ccc(C(F)(F)F)cc3)cc2CC1=O	none (no result: T cruzi inh, CHOP inh)
Cc1ccc2oc3c(c(=O)c2c1)C(c1cccc(Br)c1)N(Cc1ccco1)C3=O (centres undefined)	CHOP inh 80.9 (no result: T cruzi inh, CSC inhib, PREPL inh, Beta cell apopt)
COc1ccc(NC(=S)Nc2ccc(N)c([N+](=O)[O-])c2)cc1	NR3A LBD binder 12
c1ccc(Nc2nn[nH]n2)cc1	CHOP inh 82.1
O=C(C[n+]1cc(-c2ccccc2)n2c1CCC2)OCc1ccccc1	none
Cc1cc(OCC(=O)N(C)Cc2ccccc2)ccc1Cl	Beta cell apopt 109.5 (no result: CHOP inh)
O=C(CC1C(=O)NCCN1Cc1ccccc1)NCCCOc1cccnc1 (centres undefined)	none (no result: CHOP inh)
COCCn1c(SCC(=O)N2CC(=O)Nc3ccccc32)nc2ccccc21	none
COc1ccccc1C(=O)Nc1sc2c(c1C(N)=O)CCCC2	NR3A LBD binder 35.0 (no result: CHOP inh)
Cc1ccc(NC(=O)c2ncn(CC(=O)NCc3nc4ccccc4[nH]3)n2)cc1C	NR3A LBD binder 17 (no result: T cruzi inh, CSC inhib, PREPL inh, CHOP inh, Beta cell apopt)
COc1ccc(Nc2nc(-c3ccccc3O)nc3ccccc23)cc1	CSC inhib 81, NR3A LBD binder 34 (no result: CHOP inh)
CCn1cc(CNC(=O)c2ccc(OC3CCN(Cc4ccccn4)CC3)cc2)cn1	none (no result: CHOP inh)
COc1ccc(N/N=C(\C#N)C(=N)SCc2ccccc2)cc1	NR3A LBD binder 29 (no result: CSC inhib, PREPL inh, Beta cell apopt)
Cc1cc(/C=C2\Cc3ccccc3C2=O)c(C)n1-c1ccccc1	CHOP inh 89
O=C(NC[C@@H]1CC[C@@H](Cc2ccc(-c3ccccc3)cc2)O1)Nc1ccc(Br)cc1	NR3A LBD binder 24.1 (no result: T cruzi inh, CSC inhib, PREPL inh, CHOP inh, Beta cell apopt)
O=C(CNC(=O)c1ccco1)OCC(=O)c1cccc2ccccc12	none
O=C(CNC(=S)N(Cc1ccccc1)Cc1cccs1)NCc1ccc(F)cc1	none (no result: CSC inhib, PREPL inh, Beta cell apopt)
O=C(OCC(=O)N1CCCCC1)c1ccccc1SCC(=O)N1CCCCC1	none
CC(C(=O)NCCc1ccc(Cl)cc1)n1c(=O)c2cccn2c2cccnc21 (centres undefined)	none (no result: CHOP inh)
CC1CCN(Cc2c(C(=O)N/N=C/c3cccc(C(F)(F)F)c3)nnn2-c2nonc2N)CC1	NR3A LBD binder 16 (no result: CHOP inh)
Cc1cccc(Cn2nnc3c2C(=O)c2ccccc2C3=O)c1	T cruzi inh 61.0, Beta cell apopt 109.8
CCN(CC(=O)Nc1c(C(=O)OC)[nH]c2ccc(Cl)cc12)c1ccc2c(c1)OCO2	none
COc1ccc(OC)c(NC(=O)CSc2nnc3ccc(-c4ccccn4)nn23)c1	none (no result: CHOP inh)
O=[N+]([O-])c1ccc(O)c(/C=N/NC(=S)Nc2ccc(Cl)cc2Cl)c1	CSC inhib 76.1, Beta cell apopt 121.1
Cc1cc2ccccn2c1C(=O)c1cccc([N+](=O)[O-])c1	none
COc1ccc(C(=O)OCC(=O)Nc2nc3c(F)c(F)c(F)cc3s2)cc1OC	none
Cc1cc(NC(=O)c2cc3n(n2)C(C(F)(F)F)CC(c2ccco2)N3)n(-c2ccccc2)n1 (centres undefined)	CHOP inh 76
CC(=O)c1cccc(NC(=O)/C=C/c2ccc(S(=O)(=O)N3CCOCC3)cc2)c1	none (no result: T cruzi inh, CHOP inh)
O=[N+]([O-])CC(c1ccccc1)c1c[nH]c2ccccc12 (centres undefined)	none (no result: CHOP inh)
O=[N+]([O-])c1ccc(O)c(/C=N/Nc2nc3ccccc3[nH]2)c1	CSC inhib 102, Beta cell apopt 99
CCCCN(C(=O)C1CCN(C(=O)c2ccccc2C)CC1)c1c(N)n(CC(C)C)c(=O)[nH]c1=O	none (no result: T cruzi inh, CSC inhib, PREPL inh, CHOP inh, Beta cell apopt)
COc1ccc(NC(=O)Nc2cccc(OC)c2)cc1	NR3A LBD binder 25 (no result: CHOP inh)
COc1ccc(CNC(=O)c2cc(=O)c3cc(C)cc(C)c3o2)cc1	none (no result: CHOP inh)
CN(c1cccc(NC(=O)CN(c2ccc(Cl)c(Cl)c2)S(=O)(=O)c2ccccc2)c1)S(C)(=O)=O	none
CCCc1cc(C(=O)Nc2cc(Cl)ccc2O)no1	none (no result: CHOP inh)
CCc1noc(C)c1C(=O)N1CCN(S(=O)(=O)c2c(C)c(C)cc(C)c2C)CC1	none (no result: CHOP inh)
COC(=O)c1ccc(NC(=O)c2sc3nc(-c4ccccc4)cn3c2C)cc1	NR3A LBD binder 28.2
COC(=O)C(CCSC)NC(=O)CNS(=O)(=O)c1ccc(Br)cc1 (centres undefined)	CHOP inh 80.5
COc1ccc(NC(=O)COC(=O)c2ccccc2SCC(=O)N2CCCC2)cc1	NR3A LBD binder 19 (no result: CHOP inh)
OC(c1cc(-c2ccc(Cl)cc2)nc2ccccc12)C1CCCCN1 (centres undefined)	CSC inhib 116, Beta cell apopt 121
CC(C)c1ccccc1NC(=O)COC(=O)CCN1C(=O)/C(=C\C=C\c2ccccc2)SC1=S	CHOP inh 75.5
NCC1OC(O[C@@H]2[C@H](O)C(OC3C(O)C(N)CC(N)C3OC3OC(CO)C(O)C(O)C3N)O[C@@H]2CO)C(N)C(O)C1O (some centres undefined)	none (no result: T cruzi inh, CSC inhib, PREPL inh, NR3A LBD binder, Beta cell apopt)

Source: PubChem (several laboratories)
